# Laboratory results as given in ChEMBL document CHEMBL1146554, “Antioxidative meroterpenoids from the brown alga Cystoseira crinita” (J Nat Prod, 2003).
# Calls of active or inactive are those of the source. No cut-off for these calls is given here.
# Experiments:
# [1] = system: Radical scavenging activity; assay: Antioxidant activity assessed as DPPH radical scavenging activity at 6 uM after 30 mins; type: functional
# In short: (§1)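 Samples in EtOH (100 µL) mixed with 25 µL of 1 mM DPPH in EtOH plus 75 µL EtOH, then shaken briefly. Kept 30 min at room temperature in the dark. Absorbance read at 517 nm. % scavenging calculated against control, with blank and sample-blank corrections.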
# [2] = system: Radical scavenging activity; assay: Antioxidant activity assessed as DPPH radical scavenging activity at 23 uM after 30 mins; type: functional; in short: as §1
# [3] = system: Radical scavenging activity; assay: Antioxidant activity assessed as DPPH radical scavenging activity at 58 uM after 30 mins; type: functional; in short: as §1
# [4] = system: Radical scavenging activity; assay: Antioxidant activity assessed as DPPH radical scavenging activity at 115 uM after 30 mins; type: functional; in short: as §1
# [5] = system: Radical scavenging activity; assay: Antioxidant activity assessed as DPPH radical scavenging activity at 230 uM after 30 mins; type: functional; in short: as §1
# [6] = Antioxidant activity assessed as inhibition of FeSO4-induced lipid peroxidation at 8 uM by TBARS assay; type: functional
# In short: (§2)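 Linolenic acid methyl ester oxidized under FeSO4 catalysis in 50 mM phosphate buffer pH 7.2 at 50 °C. BHT in ethanol added to stop further oxidation. TBARS developed with trichloroacetic and thiobarbituric acid, 60 °C for 30 min. Read A532 minus A600 background. % inhibition calculated versus uninhibited control, with blank and sample-blank corrections.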
# [7] = Antioxidant activity assessed as inhibition of FeSO4-induced lipid peroxidation at 16 uM by TBARS assay; type: functional; in short: as §2
# [8] = Antioxidant activity assessed as inhibition of FeSO4-induced lipid peroxidation at 33 uM by TBARS assay; type: functional; in short: as §2
# [9] = Antioxidant activity assessed as inhibition of FeSO4-induced lipid peroxidation at 82 uM by TBARS assay; type: functional; in short: as §2
# [10] = Antioxidant activity assessed as inhibition of FeSO4-induced lipid peroxidation at 164 uM by TBARS assay; type: functional; in short: as §2
# [11] = system: Priestia megaterium; assay: Antimicrobial activity against Bacillus megaterium at 50 ug/disk by agar diffusion assay; type: functional, organism-based
# In short: (§3)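 Agar diffusion assay with discs loaded at 50 µg/disk, run against the bacteria, fungi and the green microalga Chlorella fusca.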
# [12] = system: Escherichia coli; assay: Antimicrobial activity against Escherichia coli at 50 ug/disk by agar diffusion assay; type: functional, organism-based; in short: as §3
# [13] = system: Microbotryum violaceum; assay: Antimicrobial activity against Microbotryum violaceum at 50 ug/disk by agar diffusion assay; type: functional, organism-based; in short: as §3
# [14] = system: Aspergillus pseudoglaucus; assay: Antimicrobial activity against Eurotium repens at 50 ug/disk by agar diffusion assay; type: functional, organism-based; in short: as §3
# [15] = system: Mycotypha microspora; assay: Antimicrobial activity against Mycotypha microspora at 50 ug/disk by agar diffusion assay; type: functional, organism-based; in short: as §3
# [16] = system: [Chlorella] fusca; assay: Antimicrobial activity against 'Chlorella' fusca at 50 ug/disk by agar diffusion assay; type: functional, organism-based; conditions: Scenedesmus fuscus; in short: as §3
# [17] = system: Radical scavenging activity; assay: Antioxidant activity assessed as DPPH radical scavenging activity at 12 uM after 30 mins; type: functional; in short: as §1
# [18] = ABTS radical scavenging activity assessed as trolox equivalents by TEAC assay; type: physicochemical
# In short: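 ABTS radical cation made by passing ABTS in PBS through manganese dioxide, then filtered (0.2 µm). Diluted in 5 mM PBS pH 7.4 to A734 0.700 and preincubated 2 h at room temperature. 1 mL radical mixed with 200 µL ethanolic sample, vortexed 30 s, centrifuged. A734 of lower phase read exactly 2 min after mixing. PBS and ethanol blanks included. Trolox standards used; value is mM Trolox equivalent to 1.0 mM compound.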
# [19] = Superoxide radical scavenging activity assessed as trolox equivalents by photochemiluminescence assay
# In short: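 Photochemiluminescence with luminol acting as photosensitizer and detection reagent, generating superoxide. Mix of 2.29 mL reagent 1 (solvent/diluent), 200 µL buffer reagent, 25 µL photosensitizer and 10 µL sample in ethanol or Trolox standard in water. Antioxidant capacity taken from the integral under the curve and expressed as Trolox equivalents.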
# [20] = Cytotoxicity against human HM02 cells; type: functional
# In short: (§4)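 Cytotoxicity tested on HM02 gastric adenocarcinoma, HepG2 hepatocellular carcinoma and MCF7 breast adenocarcinoma lines following NCI standards.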
# [21] = system: HepG2; assay: Cytotoxicity against human HepG2 cells; type: functional; in short: as §4
# [22] = system: MCF7; assay: Cytotoxicity against human MCF7 cells; type: functional; in short: as §4
smiles,measurement,setting,value
CC(C)=CC(O)C/C(C)=C/CC/C(C)=C\C(=O)C/C(C)=C/Cc1cc(O)cc(C)c1O (configuration not stated),Activity,[1],5.8%
same,Activity,[2],17.1%
same,Activity,[3],55.2%
same,Activity,[4],95.5%
same,Activity,[5],95.5%
same,inhibition,[6],4.9%
same,inhibition,[7],10.4%
same,inhibition,[8],19.2%
same,inhibition,[9],60.4%
same,inhibition,[10],70.3%
same,Activity,[11],inactive
same,Activity,[12],inactive
same,Activity,[13],inactive
same,Activity,[14],inactive
same,Activity,[15],inactive
same,Activity,[16],inactive
same,Activity,[17],9.7%
CC(C)=CC(=O)C/C(C)=C/CC/C(C)=C/C(=O)C/C(C)=C/Cc1cc(O)cc(C)c1O,Activity,[1],7.6%
same,Activity,[2],29.1%
same,Activity,[3],80.8%
same,Activity,[4],95.7%
same,Activity,[5],95.5%
same,Activity,[18],0.37 mmol/L
same,Activity,[19],1.39 mmol/L
same,inhibition,[6],13.6%
same,inhibition,[7],20.3%
same,inhibition,[8],39.9%
same,inhibition,[9],70.1%
same,inhibition,[10],72.2%
same,Activity,[11],inactive
same,Activity,[12],inactive
same,Activity,[13],inactive
same,Activity,[14],inactive
same,Activity,[15],inactive
same,Activity,[16],inactive
same,Activity,[17],14.3%
CC(C)=CCC/C(C)=C/C(=O)C/C(C)=C/Cc1cc(O)cc(C)c1O,Activity,[1],2.6%
same,Activity,[2],11.2%
same,Activity,[3],29.8%
same,Activity,[4],59.1%
same,Activity,[5],94.1%
same,inhibition,[6],9.2%
same,inhibition,[7],19.8%
same,inhibition,[8],22.2%
same,inhibition,[9],43.1%
same,inhibition,[10],66.8%
same,Activity,[11],inactive
same,Activity,[12],inactive
same,Activity,[13],inactive
same,Activity,[14],inactive
same,Activity,[15],inactive
same,Activity,[16],inactive
same,Activity,[17],3.7%
CC(C)=CCC/C(C)=C/CC/C(C)=C/C(=O)C/C(C)=C/Cc1cc(O)cc(C)c1O,Activity,[1],6%
same,Activity,[2],24.4%
same,Activity,[3],67.4%
same,Activity,[4],95%
same,Activity,[5],94.4%
same,inhibition,[6],13.3%
same,inhibition,[7],17%
same,inhibition,[8],24.3%
same,inhibition,[9],61.7%
same,inhibition,[10],70.8%
same,Activity,[11],inactive
same,Activity,[12],inactive
same,Activity,[13],inactive
same,Activity,[14],inactive
same,Activity,[15],inactive
same,Activity,[16],inactive
same,Activity,[17],8.6%
Cc1cc(C(C)(C)C)c(O)c(C(C)(C)C)c1,Activity,[1],1.2%
same,Activity,[2],5.6%
same,Activity,[3],11.8%
same,Activity,[4],22%
same,Activity,[5],35.6%
same,inhibition,[6],23.1%
same,inhibition,[7],35.4%
same,inhibition,[8],49.1%
same,inhibition,[9],63.3%
same,inhibition,[10],69.3%
same,Activity,[17],2.9%
Cc1c(C)c2c(c(C)c1O)CC[C@@](C)(CCC[C@H](C)CCC[C@H](C)CCCC(C)C)O2 [ALPHA-TOCOPHEROL],Activity,[1],8.2%
same,Activity,[2],33.9%
same,Activity,[3],88.1%
same,Activity,[4],94.9%
same,Activity,[5],95.2%
same,Activity,[18],0.63 mmol/L
same,Activity,[19],1.26 mmol/L
same,inhibition,[6],13.1%
same,inhibition,[7],32.1%
same,inhibition,[8],67.6%
same,inhibition,[9],71.2%
same,inhibition,[10],72.7%
same,Activity,[17],16.3%
CC(C)=CCC/C(C)=C/CC/C(C)=C\C(=O)C/C(C)=C/Cc1cc(O)cc(C)c1O,Activity,[1],6.9%
same,Activity,[2],25.5%
same,Activity,[3],67.2%
same,Activity,[4],95.4%
same,Activity,[5],95.4%
same,Activity,[18],0.14 mmol/L
same,Activity,[19],1.35 mmol/L
same,inhibition,[6],10.7%
same,inhibition,[7],12.1%
same,inhibition,[8],28.6%
same,inhibition,[9],66.8%
same,inhibition,[10],71.8%
same,Activity,[11],inactive
same,Activity,[12],inactive
same,Activity,[13],inactive
same,Activity,[14],inactive
same,Activity,[15],inactive
same,Activity,[16],inactive
same,Activity,[17],11.8%
CC(C)=CC(O)C/C(C)=C/CC/C(C)=C/C(=O)C/C(C)=C/Cc1cc(O)cc(C)c1O (configuration not stated),Activity,[1],4.6%
same,Activity,[2],18.1%
same,Activity,[3],49.2%
same,Activity,[4],93.2%
same,Activity,[5],96.1%
same,inhibition,[6],7.8%
same,inhibition,[7],11.7%
same,inhibition,[8],17.6%
same,inhibition,[9],55.4%
same,inhibition,[10],68.9%
same,Activity,[11],inactive
same,Activity,[12],inactive
same,Activity,[13],inactive
same,Activity,[14],inactive
same,Activity,[15],inactive
same,Activity,[16],inactive
same,Activity,[17],7.4%
CC1=CC(=O)C=C(C/C=C(\C)CC(=O)/C=C(/C)CC/C=C(\C)Cc2cc(C)co2)C1=O,Activity,[1],1.1%
same,Activity,[2],5.5%
same,Activity,[3],12.2%
same,Activity,[4],22.8%
same,Activity,[5],38.6%
same,Activity,[18],0.3 mmol/L
same,Activity,[19],1.41 mmol/L
same,inhibition,[6],11.1%
same,inhibition,[7],16.1%
same,inhibition,[8],24.4%
same,inhibition,[9],38.7%
same,inhibition,[10],54.4%
same,Activity,[11],inactive
same,Activity,[12],inactive
same,Activity,[13],inactive
same,Activity,[14],inactive
same,Activity,[15],inactive
same,Activity,[16],inactive
same,Activity,[17],1.8%
C/C(=C\C(=O)C/C(C)=C/Cc1cc(O)cc(C)c1O)CC/C=C(\C)Cc1cc(C)co1,Activity,[1],8%
same,Activity,[2],24.9%
same,Activity,[3],65.4%
same,Activity,[4],95.2%
same,Activity,[5],95.4%
same,Activity,[18],0.08 mmol/L
same,Activity,[19],1.06 mmol/L
same,inhibition,[6],15.1%
same,inhibition,[7],25.8%
same,inhibition,[8],41.2%
same,inhibition,[9],69.3%
same,inhibition,[10],74.9%
same,GI50,[20],0.3 µg/mL
same,LC50,[20],3.4 µg/mL
same,TGI,[20],0.6 µg/mL
same,GI50,[21],1.8 µg/mL
same,LC50,[21],> 10 µg/mL
same,TGI,[21],4 µg/mL
same,GI50,[22],1.3 µg/mL
same,LC50,[22],3.7 µg/mL
same,TGI,[22],2.1 µg/mL
same,Activity,[11],inactive
same,Activity,[12],inactive
same,Activity,[13],inactive
same,Activity,[14],inactive
same,Activity,[15],inactive
same,Activity,[16],inactive
same,Activity,[17],12.5%
C/C(=C/C(=O)C/C(C)=C/Cc1cc(O)cc(C)c1O)CC/C=C(\C)Cc1cc(C)co1,Activity,[1],5.9%
same,Activity,[2],22.1%
same,Activity,[3],56.7%
same,Activity,[4],95.7%
same,Activity,[5],95.8%
same,Activity,[18],0.28 mmol/L
same,Activity,[19],0.79 mmol/L
same,inhibition,[6],16.4%
same,inhibition,[7],25.2%
same,inhibition,[8],38.9%
same,inhibition,[9],66.6%
same,inhibition,[10],74.6%
same,GI50,[20],0.9 µg/mL
same,LC50,[20],4.6 µg/mL
same,TGI,[20],2 µg/mL
same,GI50,[21],1.7 µg/mL
same,LC50,[21],> 10 µg/mL
same,TGI,[21],5 µg/mL
same,GI50,[22],0.9 µg/mL
same,LC50,[22],3.6 µg/mL
same,TGI,[22],1.7 µg/mL
same,Activity,[11],inactive
same,Activity,[12],inactive
same,Activity,[13],inactive
same,Activity,[14],inactive
same,Activity,[15],inactive
same,Activity,[16],inactive
same,Activity,[17],11%
CC1=CC(=O)C=C(C/C=C(\C)CC(=O)/C=C(\C)CC/C=C(\C)Cc2cc(C)co2)C1=O,Activity,[1],1%
same,Activity,[2],2.9%
same,Activity,[3],8.1%
same,Activity,[4],16%
same,Activity,[5],29%
same,inhibition,[6],7.6%
same,inhibition,[7],14.2%
same,inhibition,[8],20.2%
same,inhibition,[9],31.4%
same,inhibition,[10],43.3%
same,Activity,[17],2.2%
CC(C)=CCC/C(C)=C\C(=O)C/C(C)=C/Cc1cc(O)cc(C)c1O,Activity,[1],2.6%
same,Activity,[2],17.7%
same,Activity,[3],50.2%
same,Activity,[4],92.1%
same,Activity,[5],92.5%
same,inhibition,[6],13.2%
same,inhibition,[7],19.9%
same,inhibition,[8],28.8%
same,inhibition,[9],52.9%
same,inhibition,[10],66.5%
same,Activity,[17],5.9%
